# An excerpt weighted towards active compounds, which were near 3.5% of everything screened.
# ERAP1 inh – blocks human ERAP1 aminopeptidase activity; Q9NZ08; recombinant ERAP1, Leu-AMC fluorescence, 60 min; inhibition, % at 10.7 µM; 340,000 compounds, 0.15% hits; AID 652197;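 active = mean replicate inhibition of at least 30%, or all replicates individually reaching that 30% level; inactive = mean below 30% and not every replicate reaching it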;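 note: 0% = neutral control wells and 100% = L-leucinethiol positive control wells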
# Target sequence (Q9NZ08 whole entry, looked up): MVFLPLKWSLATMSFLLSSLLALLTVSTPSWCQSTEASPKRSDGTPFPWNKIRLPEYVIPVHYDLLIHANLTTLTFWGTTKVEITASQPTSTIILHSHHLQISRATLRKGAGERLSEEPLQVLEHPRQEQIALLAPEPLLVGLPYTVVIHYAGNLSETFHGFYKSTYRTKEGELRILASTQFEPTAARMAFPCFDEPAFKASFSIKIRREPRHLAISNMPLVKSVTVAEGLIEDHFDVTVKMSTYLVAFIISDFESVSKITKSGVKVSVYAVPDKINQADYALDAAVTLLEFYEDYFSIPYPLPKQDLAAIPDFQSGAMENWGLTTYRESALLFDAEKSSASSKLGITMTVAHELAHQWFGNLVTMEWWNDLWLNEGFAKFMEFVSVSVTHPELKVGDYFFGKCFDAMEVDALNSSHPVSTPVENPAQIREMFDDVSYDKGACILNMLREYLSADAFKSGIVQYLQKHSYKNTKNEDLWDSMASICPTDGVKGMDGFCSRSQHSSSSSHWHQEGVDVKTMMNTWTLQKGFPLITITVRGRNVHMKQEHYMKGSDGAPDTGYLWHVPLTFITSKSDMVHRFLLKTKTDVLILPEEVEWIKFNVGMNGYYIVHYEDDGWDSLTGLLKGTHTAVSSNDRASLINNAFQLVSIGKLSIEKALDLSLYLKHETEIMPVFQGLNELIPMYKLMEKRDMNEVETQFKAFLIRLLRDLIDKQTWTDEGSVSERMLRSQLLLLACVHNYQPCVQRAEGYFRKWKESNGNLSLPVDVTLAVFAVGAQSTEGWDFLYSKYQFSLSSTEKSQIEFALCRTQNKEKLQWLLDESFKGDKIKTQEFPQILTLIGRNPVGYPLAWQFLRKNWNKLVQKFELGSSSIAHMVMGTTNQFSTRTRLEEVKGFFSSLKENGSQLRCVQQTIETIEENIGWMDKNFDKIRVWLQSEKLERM
# HIV Env fusion – HIV envelope-mediated fusion inhibition. AID 651610. HeLa-JRFL Env/CEM21 cell fusion, luciferase. 360,000 compounds, 1.1% hits. inhibition, % at 12.3 µM;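 active = mean replicate inhibition score of at least 50 and every replicate individually at or above 50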;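 note: 0% = plate neutral controls and 100% = maraviroc near 300 nM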
# FGF22 binding – FGF22 (human) thermal shift binding | Q9HCT0 | recombinant FGF22 thermal shift, SYPRO orange fluorescence; percent of sucrose octasulfate shift, DMSO zero | activity (Tm shift, normalised), % at 9.99 µM | 340,000 compounds, 1.5% hits;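 active = mean Tm shift, scaled 0 neutral to 100 positive control, at about 1.3% or above, every replicate too, limit read from the data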
# Cneo AK release – Cryptococcus neoformans lysis via adenylate kinase release | C. neoformans lysis, adenylate kinase release luminescence, 4 h; normalised: neutral wells 0, clomiphene wells 100 | lysis activity, % at 15 µM | 360,000 compounds, 0.2% hits | AID 651654;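 active = mean lysis activity across replicates of at least 80%, whatever share of replicates individually reach that level; inactive = mean lysis activity below 80%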
#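 Material: C. neoformans cells; Schedule: 4 h static compound exposure, 37 °C, read 1 h post-reagent; Measured by: adenylate kinase release luminescence; Read-out: signal increase indicating cell lysis; Controls: Clomiphene as positive lysis control.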
# rRNA inh HTS – selective bacterial rRNA inhibition in E. coli | 350,000 compounds, 1.6% hits | GFP signal change (wild-type ribosome), % (test concentration not listed) | E. coli WT GFP vs humanized-ribosome RFP mutants, fluorescence, 24 h; hits give low values; DMSO median 0, no signal -100;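 active = significant combined selectivity score with lowered wild-type GFP, culture density cut under 30%, mutant RFP and density less affected; inactive = any of these conditions unmet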
# PGC1a acetyl inh – lowers PGC1a acetylation signal in U2OS cells | 350,000 compounds, 0.17% hits | AlphaScreen anti-acetyl-lysine; with virally co-expressed GCN5 acetyltransferase | inhibition, % at 15.6 µM;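 active = every replicate shows inhibition of at least 40%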;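 note: 0% = neutral control wells and 100% = positive control wells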
# * = called active by the depositor; · = no result given; ! = not active in a repeat; [ ] = dose if it differs, or a comment.
SMILES,ERAP1 inh,HIV Env fusion,FGF22 binding,Cneo AK release,rRNA inh HTS,PGC1a acetyl inh
CC(=O)Nc1nc(NC(=O)C(Cl)(Cl)Cl)n(-c2ccccc2)n1,·,0.4,-0.2,·,-22.7*,·
CSc1ccc2c(c1)C(N1CCN(C)CC1)Cc1ccc(F)cc1S2 (stereo unspecified),7.5,6.1,0.0,2.8,-48.2*,-4.0
O=S(=O)(c1ccc2c(c1)C(=NO)c1cc(S(=O)(=O)N3CCCCC3)ccc1-2)N1CCCCC1,·,125.5*,·,9.6,·,-2.2
Cc1ccc(S(=O)(=O)Nc2ccc3cn[nH]c3c2)cc1C,0.1,·,43.7*,0.7,-12.8,-8.4
CCCC(CCC(=O)Nc1cc([N+](=O)[O-])ccc1O)C(=O)O (stereo unspecified),4.9,2.4,0.7,0.3,8.2,-3.7
CN(C)S(=O)(=O)c1ccc(N2CCCC2)c(C(=O)NCCc2ccc(F)cc2)c1,-7.0,74.6*,0.0,1.3,1.5,2.1
Cc1ccc(S(=O)(=O)N2[C@@H](c3ccc(F)cc3)C(C(=O)O)=CC[C@H]2c2cccc(Cl)c2)cc1,·,21.5,0.1,-2.2,-1.3,·
Nc1nc(NCc2ccco2)nc(Nc2ccc(F)cc2)c1[N+](=O)[O-],·,3.1,0.0,0.9,6.9,1.1
CN1C(=O)C2(OCC(COc3ccc(Cl)cc3)O2)c2ccccc21 (stereo unspecified),·,·,·,-0.9,·,4.7
CC(=O)c1cn(CC(=O)Nc2cccc(C)c2C)c2ccccc12,5.5,12.4,42.2,1.4,-2.5,0.5
Oc1ccc(C=Nc2ccc(N3CCOCC3)cc2)c(O)c1,·,32.3,·,-6.7,·,64.2*
COc1ccc(NC(=O)C2(C)CCN2Cc2ccc(SC)cc2)cc1OC (stereo unspecified),5.1,35.7,0.3,-1.0,-19.1,-8.1
O=C(CSc1nnc2c(n1)[nH]c1ccc(F)cc12)N1CCOCC1,-1.1,2.6,0.1,·,18.0,-1.2
COc1cccc(-c2ccc(C3[C@@H]4CN(Cc5cccc(F)c5)C[C@H]3N4)cc2)c1 (stereo partly specified),-0.2,·,·,·,-58.6,97.5*!
Cc1ccc(S(=O)(=O)N(C)C[C@@H]2Oc3c(NC(=O)Nc4cccc5ccccc45)cccc3C(=O)N([C@H](C)CO)C[C@@H]2C)cc1,·,·,·,·,1.5,·
O=C(Nc1ccc(N2CCOCC2)c(S(=O)(=O)Nc2cc(Cl)ccc2Cl)c1)c1cccnc1,·,-7.6,0.5,-0.8,-35.0*,-0.3
CO[C@H]1CN(C)C(=O)c2cc(NS(=O)(=O)c3ccc(-c4ccccc4)cc3)ccc2OC[C@H](C)NC[C@@H]1C,-2.3,10.6[16.7 µM],-0.1,-2.4,0.7,-30.9
CN(C)CC#Cc1ccc([C@H]2[C@@H](CO)N3CCCCN(C(=O)c4ccc5c(c4)OCO5)C[C@H]23)cc1,-1.9,·,0.0,-1.3,5.7,-7.6
O=C(Nc1cc(Br)c(O)c(Br)c1)c1cccc(NC(=O)c2ccco2)c1,2.4,14.1,0.1,-0.1,-41.0,6.3
COc1ccc(C(C)=O)cc1CC1(C)C(=O)Nc2ccc(-c3cccc(C(F)(F)F)c3)cc21 (stereo unspecified),-0.1,79.4*,0.1,0.7,6.2,·
CO/N=C/c1ccc(N2CCN(C(=O)c3ccc(F)cc3)CC2)c([N+](=O)[O-])c1,·,-11.2,·,-1.9,·,-14.9
CC(=O)Nc1ccc2nc(NC(=O)c3cccnc3)sc2c1,-2.9,-12.1,0.6,·,31.9,-4.2
O=C(N/N=C/c1ccc(O)cc1)Nc1cccc2nsnc12,-6.5,5.8,0.2,·,-31.0*,15.6
COc1ccc(CC(=O)N2CCC(c3ccccc3)C2)cc1 (stereo unspecified),1.4,-6.2,44.1*,·,0.1,·
CCOC(=O)C1=C(C)NC2=C(C(=O)c3ccccc32)C1c1cccc2ccccc12 (stereo unspecified),-0.2,23.1,0.3,-1.0,-19.4*,8.0
SMILES,ERAP1 inh,HIV Env fusion,FGF22 binding,Cneo AK release,rRNA inh HTS,PGC1a acetyl inh
O=C(NC(=S)Nc1cc(S(=O)(=O)N2CCOCC2)ccc1O)c1ccco1,10.7,-2.1,5.5*,-1.8,-15.2,·
COc1cc(/C=N/NC(=O)Nc2cccc3nsnc23)cc(OC)c1OC,·,·,·,·,·,-2.3
CN(c1ccccc1)S(=O)(=O)c1cccc(NC(=O)c2cc(=O)c3ccccc3o2)c1,-1.9,-5.4,43.4*,·,15.0,-15.9
CCC(=O)N(C)C[C@H]1Oc2cc(C#CC(C)(C)O)ccc2S(=O)(=O)N([C@H](C)CO)C[C@@H]1C,-1.8,-4.4[16.7 µM],0.1,101.0*,0.5,-1.6
O=C1[C@H]2[C@@H](c3ccc(F)cc3)N3C(=O)N(c4ccccc4)C(=O)[C@@]3(Cc3ccc(Cl)cc3)[C@H]2C(=O)N1C1CCCCC1,-3.6,100.4*,-0.1,-0.6,7.5,·
O=[N+]([O-])c1ccccc1/C=C\C=N\N1CCN(c2ccccc2)CC1,-1.1,8.1,0.0,0.0,-17.1,·
CCOC(=O)C1=C(C)n2c(s/c(=C/c3cccc([N+](=O)[O-])c3)c2=O)=NC1c1ccc(O)c(OC)c1 (stereo unspecified),0.4,·,0.2,3.3,6.8,-1.4
COC(=O)c1cc2c(c3c4cc(F)ccc4n(C(=O)c4ccccc4)c13)C(=O)N(Cc1ccco1)C2,-1.0,25.4,0.3,·,4.2,·
N#CCCN(C(=O)CN1c2cccc3cccc(c23)S1(=O)=O)c1ccccc1,0.4,-16.0,43.4*,8.1,5.6,14.2
CN(C)c1ncc(S(=O)(=O)c2ccccc2)c(N)n1,-7.7,-11.7,43.6*,-1.4,14.4,-9.3
O=C(Nc1ccccc1F)Nc1cc(S(=O)(=O)N2CCOCC2)ccc1N1CCCC1,1.3,-3.0,0.1,·,-19.1*,-1.3
O=C(NC12CC3CC(CC(C3)C1)C2)N1CC2Cc3cccc(=O)n3C(C2)C1 (stereo unspecified),·,·,·,-1.1,·,8.2
Cc1noc(C)c1NC(=O)N[C@H]1C=C[C@@H](CC(=O)Nc2ccc(-c3ccccc3)cc2)O[C@@H]1CO,0.2,13.5[16.7 µM],0.4,1.2,-0.6,-12.4
COc1cccc(CNC(=O)CN(C)S(=O)(=O)c2ccc3c(c2)CC(C)N3C(C)=O)c1 (stereo unspecified),-1.7,-4.1,-0.1,-2.9,-4.0,-7.0
O=C(N/N=C/c1ccc(O)cc1)c1cc(-c2ccc3c(c2)OCO3)n[nH]1,7.1,·,1.0,-9.2,-15.6,·
Cc1cccc(NC(=O)CSCC(=O)N2CCCc3ccccc32)c1,-3.8,-4.1,-0.6,-1.0,-1.3,·
C[C@H]1Cn2cnc(C(=O)N3CCN(c4ccccc4)CC3)c2C(=O)N1,-2.0,87.6*,-0.5,·,10.8,·
COc1ccc2oc(C)c(C(=O)c3ccccc3)c2c1,6.2,9.2,-0.1,·,-29.9*,-13.8
O=C(/C=C/c1cccc(Br)c1)c1ccc2c(c1)OCO2,-4.6,-14.5,0.0,-2.2,-41.0,·
COc1cccc(N(CC(=O)N2CCCCCC2)S(C)(=O)=O)c1,0.5,-4.5,0.3,0.0,-8.7,2.0
O=C(COc1ccc(Cl)cc1)Nc1nc(-c2ccncc2)cs1,-0.7,-1.2,-0.1,3.8,-0.2,0.6
COc1ccc(-n2c(N)c(C(=O)NCc3ccco3)sc2=S)cc1,·,-50.9,·,-2.0,·,-4.8
C[C@@H]1CN([C@H](C)CO)C(=O)c2cc(NC(=O)Nc3ccc(F)cc3)ccc2O[C@@H](C)CCCCO[C@@H]1CN(C)C(=O)c1ccccc1,-4.5,-5.5[16.7 µM],1.4*,-1.8,-5.9,1.7
C/C(=N/NC(=O)c1ccco1)c1cccc(NC(=O)c2ccc(C)s2)c1,4.2,·,1.5*,-1.3,-12.0,·
CC(C)Oc1cccc(C(=O)C2CCCN(C(=O)c3cc(C(F)(F)F)[nH]n3)C2)c1 (stereo unspecified),1.2,-11.9,-0.3,-1.1,-28.9*,-4.7

# Bioassay records deposited in PubChem BioAssay by Broad Institute.
